# Results taken from ChEMBL document CHEMBL1154096, “Design, synthesis and anticancer evaluation of novel tetrahydroquinoline derivatives containing sulfonamide moiety” (Eur J Med Chem, 2009).
# Tested on: MCF7
# Experiment: Cytotoxicity against human MCF7 cells after 48 hrs by SRB assay
# Assay type: functional, cell-based
# Conditions: MCF7, 48 h
# Summary of the method: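 Cells seeded at 10⁴/well and left 24 h to attach. Compounds dissolved in DMSO, diluted in saline and added to the monolayer in triplicate wells per dose, then incubated 48 h at 37 °C in 5% CO₂. Cells were fixed and stained 30 min with 0.4% SRB in 1% acetic acid, washed four times with 1% acetic acid, and the dye recovered in Tris–EDTA. Absorbance was read, and surviving fraction plotted against concentration.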
row,SMILES,IC50
1,Cc1c2c(nc3[nH]c(=S)n(-c4ccc(S(N)(=O)=O)cc4)c(=N)c13)CCCC2,0.95 µg/mL
2,Cc1cc(NS(=O)(=O)c2ccc(-n3c(=S)[nH]c4nc5c(c(C)c4c3=N)CCCC5)cc2)no1,2.62 µg/mL
3,Cc1c2c(nc3[nH]c(=S)n(-c4ccc(S(=O)(=O)Nc5ncccn5)cc4)c(=N)c13)CCCC2,1.48 µg/mL
4,Cc1c2c(nc3[nH]c(=S)n(-c4ccc(S(N)(=O)=O)cc4)c(=N)c13)CC(C)(C)CC2=O,4 µg/mL
5,Cc1cc(NS(=O)(=O)c2ccc(N/C=N/c3nc4c(c(C)c3C#N)C(=O)CC(C)(C)C4)cc2)no1,1.9 µg/mL
6,Cc1cc(NS(=O)(=O)c2ccc(-n3cnc4nc5c(c(C)c4c3=N)C(=O)CC(C)(C)C5)cc2)no1,2.6 µg/mL
7,Cc1c(C#N)c(/N=C/Nc2ccc(S(N)(=O)=O)cc2)nc2c1C(=O)CC(C)(C)C2,2.62 µg/mL
8,Cc1c2c(nc3[nH]c(=S)n(-c4ccc(S(=O)(=O)NC(=N)N)cc4)c(=N)c13)CCCC2,1.28 µg/mL
9,Cc1cc(NS(=O)(=O)c2ccc(-n3c(=S)[nH]c4nc5c(c(C)c4c3=N)C(=O)CC(C)(C)C5)cc2)no1,> 10 µg/mL
10,Cc1c2c(nc3[nH]c(=S)n(-c4ccc(S(=O)(=O)NC(=N)N)cc4)c(=N)c13)CC(C)(C)CC2=O,5.17 µg/mL
11,Cc1c2c(nc3ncn(-c4ccc(S(N)(=O)=O)cc4)c(=N)c13)CC(C)(C)CC2=O,1.5 µg/mL
12,Cc1cc(NS(=O)(=O)c2ccc(N/C=N/c3nc4c(c(C)c3C#N)CCCC4)cc2)no1,1.95 µg/mL
13,Cc1c2c(nc3[nH]c(=S)n(-c4ccc(S(=O)(=O)Nc5ncccn5)cc4)c(=N)c13)CC(C)(C)CC2=O,9.19 µg/mL
14,Cc1c(C#N)c(/N=C/Nc2ccc(S(N)(=O)=O)cc2)nc2c1CCCC2,> 10 µg/mL
